Assay outcomes as filed in PubChem BioAssay.
Rows were chosen to be rich in hits. Some 3.9% of all compounds tested hit in one or more screens of this group.
TAAR1 ag = human TAAR1 agonism. Q96RJ0. CHO RD-HGA16 TAAR1, Fluo-8 calcium fluorescence; vehicle wells 0%, saturating PEA agonist 100%. activation, % at 3 µM. 360,000 tested, 0.99% active. AID 624467;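 active means activation above the mean activation of all test compounds in the run plus 3 SD, cut at about 38% in these data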
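test system = CHO RD-HGA16 cells carrying human TAAR1 plus Gα16 | schedule = 17-24 h seeding, 75 min 37 °C dye, 30 min RT | compound dosing = 3 µM single concentration | control set = DMSO and PEA EC100 | replicates = n 1 | signal = Fluo-8 fluorescence, 5 s baseline then 140 s kinetic read | measure = percent activation vs PEA EC100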
OX1R antag-1 = human HCRTR1 antagonism; O43613; CHO/OX1R cells, Fluo-8 calcium fluorescence, orexin A; inhibition, % at 5 µM; 330,000 tested, 0.43% active; AID 434989;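 active means inhibition above its plate's threshold, mean inhibition of all tested compounds on the plate plus 3 SD, cut at about 37% in these data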
Target sequence (O43613 whole entry, looked up): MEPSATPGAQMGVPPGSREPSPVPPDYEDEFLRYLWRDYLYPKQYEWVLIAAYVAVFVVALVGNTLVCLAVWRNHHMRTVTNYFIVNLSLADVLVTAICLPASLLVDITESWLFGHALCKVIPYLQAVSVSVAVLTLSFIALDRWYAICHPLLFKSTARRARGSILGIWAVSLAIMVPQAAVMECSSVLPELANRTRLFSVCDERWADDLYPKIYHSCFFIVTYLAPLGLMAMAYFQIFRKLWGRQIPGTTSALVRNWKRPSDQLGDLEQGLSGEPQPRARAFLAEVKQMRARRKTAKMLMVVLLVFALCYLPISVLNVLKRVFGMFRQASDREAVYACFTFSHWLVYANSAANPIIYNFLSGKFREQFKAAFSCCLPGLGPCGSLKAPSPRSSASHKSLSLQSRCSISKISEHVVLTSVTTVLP
OX1R antag-2 = OX1R (human) antagonism; inhibition, % at 6.6 µM; 330,000 tested, 1.8% active; OX1R-expressing cells, FRET antagonist read-out; AID 485270; O43613; in the data active means inhibition mostly above about 38%, no sharp cut-off; inactive means mostly below about 40%
TAAR1 antag = antagonists of human TAAR1; inhibition, % at 3 µM; Q96RJ0; CHO RD-HGA16 TAAR1, Fluo-8 calcium fluorescence, antagonist; 360,000 tested, 1.5% active; AID 624466;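 active means inhibition above a per-plate cutoff, the mean inhibition of test compounds on that plate plus 3 SD, cut at about 49% in these data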
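Assay system: CHO-derived RD-HGA16 cells stably expressing human TAAR1 plus Gα16. Timing: 140 s kinetic read after compound, 140 s after agonist. Technique: kinetic Fluo-8 calcium fluorescence measurement. Measure: % inhibition of agonist calcium response.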
CHO parental Ca = signal in parental CHO cells, OX1R antagonist counter-screen; parental CHO-K1, ATP-induced calcium, Fluo-8 fluorescence; inhibition, % at 5.6 µM; 330,000 tested, 0.63% active;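 active means inhibition above that plate's mean sample inhibition plus 3 SD, cut at about 26% in these data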
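test system = CHO parental line | reagent = ATP stimulus | measured by = intracellular calcium via Fluo-8 no-wash fluorescent dye | control set = ATP and no-ATP DMSO wells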
Hits are given with their value; 0 = inactive; - = no result shown.

SMILES	TAAR1 ag	OX1R antag-1	OX1R antag-2	TAAR1 antag	CHO parental Ca
CC1C(=O)N(Cc2cn(CCC3OCCCO3)nn2)CCS(=O)(=O)N1Cc1ccc(-c2ccc(Cl)c(Cl)c2)cc1 (stereo not given)	0	-	-	69	-
C=CC[C@@H](Cc1ccc(F)cc1)C(=O)OC[C@@H]1CCCN1C(=O)[C@H](CC=C)CC(=O)N[C@H](CO)Cc1ccccc1	0	101	64	0	0
COc1ccc(CCNC(=O)c2ccc([N+](=O)[O-])cc2Cl)cc1OC	0	0	71	0	0
Cc1ccc(C(=O)Nc2nc(-c3ccccn3)cs2)s1	0	0	0	0	0
COC(=O)c1sccc1-c1ccc(C(=O)Nc2ccccc2)o1	0	0	59	0	0
CCCN(CC(=O)Nc1ccccc1C)C(=O)Cc1coc2cc(C)ccc12	0	0	0	0	0
CCC(=O)NC1=C(Cl)C(=O)C(NC(=O)CC)=C(Cl)C1=O	45.9	-	-	50.2	-
Cc1ccccc1OCc1nnc(SC(C)C(=O)O)n1Cc1ccccc1 (stereo not given)	0	0	63	0	0
Cc1sc2ncnc(NCc3ccccc3)c2c1C	0	0	0	0	35
COc1ccc(NC(=O)c2cc(-c3cccs3)on2)cc1OC	42	0	0	0	0
N#C/C(=C\c1ccc(N2CCCCC2)o1)C(N)=O	0	0	42	0	0
OC(c1ccccc1)(c1ccccc1)C1CCN(CCCOc2ccc(F)cc2)CC1	39	-	-	0	-
O=C1c2cccc(OCC(=O)N3N=C(c4cccs4)CC3c3ccc(F)cc3)c2CCN1Cc1cccnc1 (stereo not given)	0	0	0	0	0
COc1ccc2c(c1)[nH]c1c(N3CCN(Cc4ccc5c(c4)OCO5)CC3)ncnc12	0	0	49	0	0
COc1ccc(N2C(=O)C(Cl)=C(Nc3ccccc3O)C2=O)cc1	0	0	0	49	0
COc1ccc(OCCCC(=O)Nc2cccc(C(C)=O)c2)cc1	0	0	0	0	0
COc1cc2[nH]c(=O)n3nc(-c4ccccc4)nc3c2cc1OC	-	0	37	-	0
COc1cc(-c2nc3cnccn3c2Nc2ccc(C(C)C)cc2)ccc1O	0	0	0	0	37
CCc1cccc(OCC(=O)Nc2ccc(C)c(S(=O)(=O)N3CCCCCC3)c2)c1	0	0	0	50	35
Cc1ccccc1CN1CC2=C(CCN(Cc3ccccc3)C2=O)N2CCN=C12	0	-	-	0	-
CC1(C(=O)Nc2ccc3c(c2)OCCO3)CSCC(=O)N1Cc1ccco1 (stereo not given)	0	-	-	0	-
CC(NC(=O)Nc1nnc(C(F)(F)F)s1)(C(F)(F)F)C(F)(F)F	0	51	59	0	60
CC(=O)Nc1cccc(-c2ccnc3c2CC(C(=O)NCc2ccc(F)c(F)c2)O3)c1 (stereo not given)	0	-	-	0	-
O=c1cnnc(Nc2cccc(C(F)(F)F)c2)[nH]1	0	0	0	0	0
Cc1cc(-c2nc3ccccc3o2)c2ccccc2n1	0	0	45	0	0
SMILES	TAAR1 ag	OX1R antag-1	OX1R antag-2	TAAR1 antag	CHO parental Ca
CC(=O)Oc1ccc2oc(/C=C/N(C)C)c([N+](=O)[O-])c2c1	0	0	50	0	0
Cc1cc2occ(CC(=O)N(C)CC(=O)Nc3ccccc3Cl)c2cc1C	0	0	54	0	0
CN(C)S(=O)(=O)Oc1ccc(C(=O)Nc2cccc(C(F)(F)F)c2)cc1	0	0	51.4	0	52.9
CCOC(=O)c1oc2ccccc2c1COC(=O)CNC(=O)c1ccccc1OC	0	0	68	0	0
CCOC(=O)C1CCCN(S(=O)(=O)c2cccc3nsnc23)C1 (stereo not given)	0	0	0	0	0
COc1ccc(C(=S)N2CCOCC2)cc1OC(=O)c1ccc([N+](=O)[O-])cc1[N+](=O)[O-]	0	0	0	0	0
COCc1cc(C)nc(SCC(=O)Nc2cccc3cccnc23)c1C#N	0	0	52	0	0
O=C(Cn1ncc(Cl)c(Cl)c1=O)N1CCN(S(=O)(=O)c2ccc3ccccc3c2)CC1	0	0	0	0	31
COC(=O)Cc1nnn2c1[C@@H](C)[C@@H](c1ccccc1Br)OC[C@H](C)C2	0	-	-	0	-
O=C(CCN1C(=O)/C(=C\c2cccs2)SC1=S)Nc1nccs1	0	0	0	0	0
CCN(CC)C(=O)Cn1cc(SCC(=O)NC2CCCCC2)c2ccccc21	0	-	-	0	-
O=C(O)CCCn1c(O)c(C=C2N=c3ccccc3=N2)sc1=S	0	0	0	0	0
CC(C)C[C@H]1CN(CCCC[C@@H]2CNC(=O)C(=O)N2CC2CCCCC2)C(=O)C(=O)N1CC1CCCCC1	0	-	-	0	-
NC(=O)c1ncn([C@@H]2O[C@H](CNCc3ccc(-c4cc(C(F)(F)F)ccc4Cl)o3)[C@@H](O)[C@H]2O)n1	0	-	-	0	-
CCCCCCCCN1C(=O)[C@H](CC(=O)NCCCOCCCC)C[C@@]2(C(=O)OCC)CCCC=C12	0	-	-	0	-
Cc1ccc(OCCCN2CCC(C(O)(c3ccccc3)c3ccccc3)CC2)cc1	0	-	-	0	-
C=CCCC1CN(Cc2ccc(OC)cc2)S(=O)(=O)c2c(cccc2N2CCCCC2)O1 (stereo not given)	0	-	-	0	-
Cc1cc(NC(=O)Cc2cn(C)c3ccccc23)ccc1Oc1cccnc1	0	-	-	0	-
CCSc1nnc(NC(=O)c2ccc(Br)s2)s1	0	0	0	0	0
COC(=O)c1cc(C(=O)N2CCOCC2)cc([N+](=O)[O-])c1	0	0	77	0	0
Cn1ccnc1Sc1ccc(C=O)cc1[N+](=O)[O-]	0	0	0	0	0
O=[N+]([O-])c1cc([N+](=O)[O-])c2nonc2c1Nc1ccc(O)cc1	0	0	76.4	0	0
COc1cccc(CN(C)C(=O)c2ccc(OCC(=O)Nc3cccc(C(F)(F)F)c3)c(OC)c2)c1	0	52	0	67	65
Cc1cc(C(=O)CSc2nc3ccc(Cl)cc3[nH]2)c(C)n1Cc1ccco1	0	0	45	0	0
O=C(Nc1ccccc1F)c1ccc([N+](=O)[O-])s1	0	0	38	0	0
SMILES	TAAR1 ag	OX1R antag-1	OX1R antag-2	TAAR1 antag	CHO parental Ca
O=C(COc1ccc(C(=O)c2ccccc2)cc1)Nc1cccnc1	0	0	0	0	52
COC(=O)c1cccc(N2CCCC2=O)c1	0	0	0	0	0
COc1cc(/C=N/NC(=O)c2ccncc2)ccc1O	0	0	0	0	0
O=C(COC(=O)[C@H](Cc1c[nH]c2ccccc12)NC(=O)c1ccc(Cl)cc1)Nc1ccc2c(c1)OCO2	0	0	0	0	35
c1ccc(CN2c3ccccc3-c3nc4ccccc4n3C2c2ccccn2)cc1 (stereo not given)	0	0	0	54.8	0
COCC(=O)Nc1sc2c(c1C(=O)OC)CCCC2	0	0	0	0	0
